Tests used:
Details in all cases: stereoisomer not certain
Or5an6 (Mus musculus) = target: T1, Or5an6 (Mus musculus) (UniProt Q8VFV4)
T1 sequence (whole entry): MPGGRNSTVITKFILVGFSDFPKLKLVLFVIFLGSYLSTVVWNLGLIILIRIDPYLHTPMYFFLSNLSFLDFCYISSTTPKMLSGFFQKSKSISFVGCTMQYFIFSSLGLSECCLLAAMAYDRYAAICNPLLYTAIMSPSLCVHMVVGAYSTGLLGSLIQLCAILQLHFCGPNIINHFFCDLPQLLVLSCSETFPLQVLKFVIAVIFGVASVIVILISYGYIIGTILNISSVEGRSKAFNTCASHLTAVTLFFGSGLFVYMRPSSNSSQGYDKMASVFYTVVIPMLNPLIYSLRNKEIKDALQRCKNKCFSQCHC
In short: (§1)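 Transient luciferase assays in mammalian cell lines were common, though methods varied by source. The values come from published papers and their supplementary material, with extra details from the original authors when needed. Responsive refers to a measured signal the original authors judged statistically different from baseline, and non-responsive (inactive) to the remainder.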

Or5k16 (Mus musculus) = target: T2, Or5k16 (Mus musculus) (UniProt Q7TS48)
T2 sequence (whole entry): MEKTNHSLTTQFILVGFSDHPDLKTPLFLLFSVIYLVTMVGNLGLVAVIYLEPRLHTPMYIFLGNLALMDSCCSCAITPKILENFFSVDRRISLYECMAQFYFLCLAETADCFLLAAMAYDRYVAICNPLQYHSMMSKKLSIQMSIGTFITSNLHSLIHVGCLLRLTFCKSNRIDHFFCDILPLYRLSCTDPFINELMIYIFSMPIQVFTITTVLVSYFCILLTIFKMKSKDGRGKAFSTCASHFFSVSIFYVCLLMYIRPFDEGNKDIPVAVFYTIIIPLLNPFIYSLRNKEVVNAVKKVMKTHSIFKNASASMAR
In short: as §1

Q8N628 T20A L289V = test system: Q8N628 T20A L289V
In short: as §1

Q8NGC2 A119T = test system: Q8NGC2 A119T
In short: as §1

Q8NGH7 D88N = test system: Q8NGH7 D88N
In short: as §1

Q8VF87 A279V = test system: Q8VF87 A279V
In short: as §1

Q8VF87 E162D = test system: Q8VF87 E162D
In short: as §1

Q8VF87 I202L = test system: Q8VF87 I202L
In short: as §1

Or1m1 (Mus musculus) = target: T3, Or1m1 (Mus musculus) (UniProt Q8VFM9)
T3 sequence (whole entry): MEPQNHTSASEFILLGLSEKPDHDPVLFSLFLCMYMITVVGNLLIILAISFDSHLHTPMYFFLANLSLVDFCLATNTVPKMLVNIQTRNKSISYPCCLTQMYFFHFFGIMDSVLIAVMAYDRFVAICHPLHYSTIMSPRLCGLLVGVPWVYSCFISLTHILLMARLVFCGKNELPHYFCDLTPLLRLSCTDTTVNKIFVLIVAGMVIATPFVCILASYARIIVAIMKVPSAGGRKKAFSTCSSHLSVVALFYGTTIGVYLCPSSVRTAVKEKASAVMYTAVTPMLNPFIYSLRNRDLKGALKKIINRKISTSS
In short: as §1

Or2c1 (Mus musculus) = target: T4, Or2c1 (Mus musculus) (UniProt P23275)
T4 sequence (whole entry): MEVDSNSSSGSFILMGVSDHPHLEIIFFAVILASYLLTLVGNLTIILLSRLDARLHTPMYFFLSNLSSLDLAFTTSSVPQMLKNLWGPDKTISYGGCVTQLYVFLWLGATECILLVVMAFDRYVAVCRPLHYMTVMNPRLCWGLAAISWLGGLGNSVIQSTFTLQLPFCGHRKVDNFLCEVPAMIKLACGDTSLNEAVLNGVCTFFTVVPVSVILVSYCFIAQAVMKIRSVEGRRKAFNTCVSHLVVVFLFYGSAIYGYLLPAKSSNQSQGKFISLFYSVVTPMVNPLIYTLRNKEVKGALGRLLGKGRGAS
In short: as §1

Or5ar1 (Mus musculus) = target: T5, Or5ar1 (Mus musculus) (UniProt Q8VGS3)
T5 sequence (whole entry): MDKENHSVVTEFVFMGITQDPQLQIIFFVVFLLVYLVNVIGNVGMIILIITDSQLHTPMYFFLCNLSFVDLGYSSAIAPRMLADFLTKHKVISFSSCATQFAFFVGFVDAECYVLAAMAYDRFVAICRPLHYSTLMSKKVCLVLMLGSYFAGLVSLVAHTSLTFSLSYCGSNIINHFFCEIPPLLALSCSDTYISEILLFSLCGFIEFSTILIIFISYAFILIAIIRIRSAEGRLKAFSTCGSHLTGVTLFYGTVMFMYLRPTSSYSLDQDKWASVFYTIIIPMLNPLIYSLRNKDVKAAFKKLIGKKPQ
In short: as §1

Or5p80 (Mus musculus) = target: T6, Or5p80 (Mus musculus) (UniProt Q8VG42)
T6 sequence (whole entry): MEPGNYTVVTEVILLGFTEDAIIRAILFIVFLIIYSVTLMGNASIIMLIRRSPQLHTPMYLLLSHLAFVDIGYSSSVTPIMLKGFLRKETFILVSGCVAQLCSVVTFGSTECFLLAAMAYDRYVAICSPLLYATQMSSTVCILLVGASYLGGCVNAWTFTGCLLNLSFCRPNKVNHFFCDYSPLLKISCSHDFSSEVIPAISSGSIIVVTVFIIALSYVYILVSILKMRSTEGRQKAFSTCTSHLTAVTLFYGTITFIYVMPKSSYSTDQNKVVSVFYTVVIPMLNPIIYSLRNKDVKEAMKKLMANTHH
In short: as §1

Or7a40 (Mus musculus) = target: T7, Or7a40 (Mus musculus) (UniProt Q9JHB2)
T7 sequence (whole entry): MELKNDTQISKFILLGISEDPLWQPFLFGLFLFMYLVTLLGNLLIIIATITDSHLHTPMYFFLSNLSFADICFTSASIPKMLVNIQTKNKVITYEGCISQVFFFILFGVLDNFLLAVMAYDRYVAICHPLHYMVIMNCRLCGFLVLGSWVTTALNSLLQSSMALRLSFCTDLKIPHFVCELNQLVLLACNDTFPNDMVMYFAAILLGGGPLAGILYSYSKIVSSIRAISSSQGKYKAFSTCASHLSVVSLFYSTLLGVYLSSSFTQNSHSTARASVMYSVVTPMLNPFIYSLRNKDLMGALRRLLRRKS
In short: as §1

Or5p57 (Mus musculus) = target: T8, Or5p57 (Mus musculus) (UniProt Q8VEZ0)
T8 sequence (whole entry): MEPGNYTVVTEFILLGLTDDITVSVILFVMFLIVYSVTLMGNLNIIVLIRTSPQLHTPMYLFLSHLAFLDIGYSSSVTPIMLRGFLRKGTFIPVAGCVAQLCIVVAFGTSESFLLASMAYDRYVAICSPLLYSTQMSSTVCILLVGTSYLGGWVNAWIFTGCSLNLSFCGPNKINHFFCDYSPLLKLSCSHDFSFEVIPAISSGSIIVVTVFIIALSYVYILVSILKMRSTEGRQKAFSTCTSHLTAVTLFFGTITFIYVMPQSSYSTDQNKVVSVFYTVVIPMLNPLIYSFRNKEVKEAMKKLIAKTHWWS
In short: as §1

Measured: odorant receptor agonist call

CC1CCCCCCCCCCCCC(=O)C1 (stereo not drawn)
active: Or5an6 (Mus musculus)

CC(=O)c1c(C)c([N+](=O)[O-])c(C(C)(C)C)c([N+](=O)[O-])c1C
active: Or5an6 (Mus musculus)

Cc1cnc(C)c(C)n1
inactive: Or5k16 (Mus musculus)

CC1=NC(C)C(C)S1 (stereo not drawn)
active: Or5k16 (Mus musculus)

CCCCCCC=CCCC=O
inactive: Q8N628 T20A L289V | Q8NGC2 A119T | Q8NGH7 D88N

CCC(S)C(C)CO (stereo not drawn)
inactive: Q8VF87 A279V | Q8VF87 E162D | Q8VF87 I202L

CCCCC(C)=O
inactive: Or1m1 (Mus musculus) | Or2c1 (Mus musculus) | Or5ar1 (Mus musculus) | Or5p80 (Mus musculus) | Or7a40 (Mus musculus)

CC12CCC(CC1=O)C2(C)C (stereo not drawn)
inactive: Or1m1 (Mus musculus) | Or2c1 (Mus musculus) | Or5ar1 (Mus musculus) | Or5p80 (Mus musculus) | Or7a40 (Mus musculus)

O=C(c1ccccc1)c1ccccc1
inactive: Or1m1 (Mus musculus) | Or2c1 (Mus musculus) | Or5ar1 (Mus musculus) | Or5p80 (Mus musculus) | Or7a40 (Mus musculus)

C=CCOC(=O)CCCCCC
inactive: Or1m1 (Mus musculus) | Or2c1 (Mus musculus) | Or5ar1 (Mus musculus) | Or5p80 (Mus musculus) | Or7a40 (Mus musculus)

CCCCCCCCCCO
inactive: Or1m1 (Mus musculus) | Or2c1 (Mus musculus) | Or5ar1 (Mus musculus) | Or5p80 (Mus musculus) | Or7a40 (Mus musculus)

CCCCOC=O
inactive: Or1m1 (Mus musculus) | Or2c1 (Mus musculus) | Or5ar1 (Mus musculus) | Or5p80 (Mus musculus) | Or7a40 (Mus musculus)

CCCCCOC(=O)CCCCC
active: Or2c1 (Mus musculus)
inactive: Or1m1 (Mus musculus) | Or5ar1 (Mus musculus) | Or5p80 (Mus musculus) | Or7a40 (Mus musculus)

CCOC(=O)C(C)C
inactive: Or1m1 (Mus musculus) | Or2c1 (Mus musculus) | Or5ar1 (Mus musculus) | Or5p80 (Mus musculus) | Or7a40 (Mus musculus)

CCc1ccc(O)cc1
inactive: Or1m1 (Mus musculus) | Or5ar1 (Mus musculus)

CCCCCCCC(C)=O
inactive: Or1m1 (Mus musculus) | Or2c1 (Mus musculus) | Or5ar1 (Mus musculus) | Or5p80 (Mus musculus) | Or7a40 (Mus musculus)

CCCCCCCCO
inactive: Or1m1 (Mus musculus) | Or2c1 (Mus musculus) | Or5ar1 (Mus musculus) | Or5p57 (Mus musculus) | Or5p80 (Mus musculus) | Or7a40 (Mus musculus)

CC(C)=CCCC(C)CCO (stereo not drawn)
inactive: Or1m1 (Mus musculus) | Or2c1 (Mus musculus) | Or5ar1 (Mus musculus) | Or5p80 (Mus musculus) | Or7a40 (Mus musculus)

O=C1Cc2ccccc2O1
inactive: Or1m1 (Mus musculus) | Or5ar1 (Mus musculus) | Or5p80 (Mus musculus) | Or7a40 (Mus musculus)
active: Or2c1 (Mus musculus)

— the M2OR odorant receptor database
